The text below walks through data of article PMC3475454 (Bioscience Reports, 2012).

Structures are written as SMILES. pIC50: −log10 of the molar value.

For experiment [1], the target named is T1, firefly luciferase (Photinus pyralis, UniProt P08659). Nature of the experiment: Monitoring of firefly luciferase in living cells with D-luciferin-ethylester. It is filed as cell-based. The note with it: 20 μM, 30 min pre-incubation, 70.4 K15 and 55.1c K65 cells. In short, it runs like this: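 Living 70.4 K15 and 55.1c K65 cells stably expressing firefly luciferase were pre-incubated for 30 min in medium with 20 μM test compound (37°C, 5% CO2) and then washed with PBS. After 5 min, signal was read on a plate reader over 4 min or on a CCD camera over 8 min; n=4.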
T1 sequence (P08659 whole entry): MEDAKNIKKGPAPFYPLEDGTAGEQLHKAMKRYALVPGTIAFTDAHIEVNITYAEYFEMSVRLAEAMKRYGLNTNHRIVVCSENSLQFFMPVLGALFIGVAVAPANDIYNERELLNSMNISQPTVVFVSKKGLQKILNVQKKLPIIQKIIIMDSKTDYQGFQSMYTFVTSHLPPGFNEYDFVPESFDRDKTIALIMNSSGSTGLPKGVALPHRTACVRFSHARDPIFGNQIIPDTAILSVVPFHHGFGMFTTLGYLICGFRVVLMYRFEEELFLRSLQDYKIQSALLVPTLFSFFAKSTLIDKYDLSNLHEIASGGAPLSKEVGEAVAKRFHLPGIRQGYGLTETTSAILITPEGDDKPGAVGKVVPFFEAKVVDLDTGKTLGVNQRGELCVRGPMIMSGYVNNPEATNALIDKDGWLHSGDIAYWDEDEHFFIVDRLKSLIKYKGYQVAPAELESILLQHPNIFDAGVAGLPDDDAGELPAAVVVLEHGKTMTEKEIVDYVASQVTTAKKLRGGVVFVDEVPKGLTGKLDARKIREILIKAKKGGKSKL

Experiment [2] concerns β-catenin target genes Axin2 and Gpr49. The experiment is described as follows: Real-time RT-PCR of β-catenin target genes. The experiment is classed as cell-based, mouse. The note with it: 20 μM, 24 h. (In qPCR the cycle at which signal appears reflects the starting amount.)
Another experiment concerns the target Renilla luciferase (Renilla reniformis, UniProt P27652). The experiment is described as follows: Renilla luciferase activity assay in cell lysates. It is filed as biochemical. The note with it: 20 μM added to lysates of Hepa1c1c7, 70.4 and 55.1c cells. In short, it runs like this: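 Hepa1c1c7, 70.4 and 55.1c cells were transfected with CMV-driven Renilla luciferase plasmid. After 24 h, cells were lysed in passive lysis buffer. 20 μM test compound (1% v/v of 2 mM DMSO stock) was added to the lysate 5 min before reading. Luminescence was read for 10 s; n=3 and 4.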

A further experiment deals with Gaussia luciferase. The experiment is described as follows: Gaussia luciferase activity assay in cell culture supernatant. The note with it: 20 μM, Hepa1c1c7, 70.4 and 55.1c cells. The experiment is classed as biochemical. In short, it runs like this: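 Hepa1c1c7, 70.4 and 55.1c cells were transfected by Lipofectamine 2000 with an AP-1-responsive Gaussia luciferase vector. After 24 h, culture supernatant was taken. 20 μM test compound (1% v/v of 2 mM DMSO solution) was added 5 min before reading. Luminescence was read for 10 s; n=3 and 4.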

Experiment [3] addresses T1, firefly luciferase. The experiment is described as follows: Inhibition of pure commercially available firefly luciferase. It is filed as biochemical. Conditions: 10 μM, different enzyme concentrations. In short, it runs like this: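 Purified commercial firefly luciferase was prepared as a stock of 1 mg/ml in luciferase assay buffer lacking ATP and D-luciferin, supplemented with 0.1% BSA. Several enzyme concentrations were assayed with 10 μM test compound. Values are means of two experiments.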

Experiment [4] deals with T1, firefly luciferase. The experiment is described as follows: Firefly luciferase reporter. It is filed as cell-based. The note with it: 20 μM; for Firefly luciferase inhibition in cells: stably transfected cell lines. The procedure, abridged:
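Stably STF-transfected 70.4- and 55.1c-derived mouse hepatoma clones, with G418 removed at plating, were exposed in culture to 20 μM test compound (0.1% DMSO) for 1 h or 24 h. Cells were lysed in passive lysis buffer. Signal was normalised to Alamar Blue vitality and expressed as % untreated; n=3 and 4.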
On the technique in general: Reporter assays use an easily measured gene product as a stand-in for the process of interest.

The target of experiment [5] is T1, firefly luciferase. Nature of the experiment: Firefly luciferase activity assay in cell lysates, compound added to lysate. The experiment is classed as biochemical. Conditions: for pIC50: IC50 for firefly luciferase inhibition.
The test system of experiment [6] is firefly luciferase. Conditions: cited from earlier work.
For the next experiment, the target named is T2, Ultra-Glo luciferase (Photuris pensylvanica, UniProt Q27757).
T2 sequence (Q27757 1-545): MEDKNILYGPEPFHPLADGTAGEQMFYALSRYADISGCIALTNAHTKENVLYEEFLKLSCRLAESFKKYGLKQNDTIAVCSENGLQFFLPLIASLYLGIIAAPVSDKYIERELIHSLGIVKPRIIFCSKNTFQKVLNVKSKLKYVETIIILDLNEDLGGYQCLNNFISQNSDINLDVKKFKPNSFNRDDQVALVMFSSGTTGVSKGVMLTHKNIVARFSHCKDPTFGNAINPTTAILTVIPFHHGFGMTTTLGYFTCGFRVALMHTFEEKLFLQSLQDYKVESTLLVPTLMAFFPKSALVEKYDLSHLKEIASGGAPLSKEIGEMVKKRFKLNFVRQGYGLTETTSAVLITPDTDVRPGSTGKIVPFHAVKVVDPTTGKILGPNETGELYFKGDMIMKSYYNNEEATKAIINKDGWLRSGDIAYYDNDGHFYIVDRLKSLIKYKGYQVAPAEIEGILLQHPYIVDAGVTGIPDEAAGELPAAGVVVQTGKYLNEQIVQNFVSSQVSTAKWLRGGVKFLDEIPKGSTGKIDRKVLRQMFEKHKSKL
Conditions: ref Promega Corporation web page; cited from earlier work.

Chain of Renilla luciferase (P27652 whole entry): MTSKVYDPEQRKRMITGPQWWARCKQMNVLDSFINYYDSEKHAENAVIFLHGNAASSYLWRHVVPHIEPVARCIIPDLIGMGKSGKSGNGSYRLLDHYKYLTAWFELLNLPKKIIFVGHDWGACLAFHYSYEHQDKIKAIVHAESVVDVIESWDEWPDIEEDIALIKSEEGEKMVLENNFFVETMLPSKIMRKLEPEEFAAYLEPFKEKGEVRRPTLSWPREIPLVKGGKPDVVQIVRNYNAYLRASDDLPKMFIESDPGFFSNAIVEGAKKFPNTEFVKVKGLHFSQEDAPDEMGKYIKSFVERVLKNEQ

Usually pIC50 stands for −log10 of the IC50, conventionally taken in molar units. The low end stands for a high IC50, the high end for a low IC50. Consider `COc1ccc(/C=C/c2ccccc2F)cc1` [NFκBAI4, (E)-2-fluoro-4′-methoxystilbene], for which, on firefly luciferase [1], the “Firefly luciferase activity in living cells” value is listed as “effectively inhibits”. Besides, the “mRNA levels of Axin2 and Gpr49” value in [2] is given as “not accompanied by a decrease in mRNA levels”. Also, the “Effect on Renilla luciferase” value at Renilla luciferase was “not affected”. Further, in the experiment on Gaussia luciferase, the “Effect on Gaussia luciferase” value is listed as “not affected”. Besides, at firefly luciferase [3], the “Inhibition of pure firefly luciferase” value is reported as “also inhibited”. For the same compound, the “Duration of firefly luciferase inhibition in living cells” value at firefly luciferase [4] was greater than 24 h. Further, the “Firefly luciferase inhibition in cells” value is “strongly inhibited” on firefly luciferase [4] (1 h incubation); “still pronounced” on firefly luciferase [4] (24 h incubation); “still visible in 70.4-derived, but not in 55.1c-derived, cell lines” at firefly luciferase [4] (48 h incubation). Also, at firefly luciferase [4] (24 h, transiently transfected Hepa1c1c7, 70.4 and 55.1c cells), the “Luminescence of STF firefly luciferase reporter” value is given as “strong decrease of luminescence”. Further, at firefly luciferase [5] (1 μM, coenzyme A-free buffer, 9 min, compared with untreated lysate), the “Decay of the luminescence signal” value is “somewhat less pronounced”. At firefly luciferase [5] (20 μM added to Renilla buffer), the “Quenching of remnant firefly signal by Renilla buffer” value is listed as “further improved”. Also, the “Inhibition of firefly luciferase signals” value on firefly luciferase [5] (20 μM added to lysates of untreated transiently transfected Hepa1c1c7, 70.4 and 55.1c cells) is recorded as “strongly inhibited”. Moreover, the pIC50 is 6.02 on firefly luciferase [5] (lysate of 55.1cSTF K53 cells); 5.85 against firefly luciferase [5] (lysate of 55.1cSTF K65 cells); 6.07 against firefly luciferase [5] (lysate of 70.4STF K15 cells); 6.06 against firefly luciferase [5] (lysate of 70.4STF K31 cells); roughly 6.00 on firefly luciferase [5] (reaction buffer without coenzyme A, results not shown). The “Mechanism of inhibition with respect to ATP and D-luciferin” value on firefly luciferase [5] (varied ATP and D-luciferin, mixed hyperbolic fit) is “non-competitive”.
For the compound `Oc1ccc(/C=C/c2cc(O)cc(O)c2)cc1` [Resveratrol, 3,5,4′-trihydroxy-trans-stilbene], the “Mechanism of inhibition with respect to ATP and D-luciferin” value in the experiment on firefly luciferase [6] is reported as “non-competitive”. The “Resistance of Ultra-Glo luciferase against inhibition” value on Ultra-Glo luciferase is reported as “more resistant”. Also, the “Firefly luciferase inhibition in cells” value at firefly luciferase [4] (1 h incubation) is recorded as “weaker”; on firefly luciferase [4] (24 h incubation), “disappeared in all cell lines”.
As for `Cc1cccc(/C=C/c2ccccc2)n1` [SIB-1893], in the experiment on firefly luciferase [6] (compared with NFκBAI4), the “Efficacy of firefly luciferase inhibition” value is recorded as “somewhat lower efficacy”.
